Data published in PMC6044853 (ACS Omega, 2017).
In brackets after ≈: the same amount, converted by molar mass.

Experiments:
[1] = tested on: S. aureus strain ATCC 29213; assay: MIC, broth microdilution; assay type: cell-based, Staphylococcus aureus; conditions: S. aureus 29213; Table 1
In short: (§1)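 Broth microdilution per CLSI guidelines. MIC is the lowest concentration preventing visible bacterial growth. MIC is reported in μg/mL, with S. aureus values also converted to μM.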

[2] = tested on: E. coli strain ATCC 25922; assay: MIC, broth microdilution; assay type: cell-based; conditions: Escherichia coli, ATCC25922, read-out: MIC E. coli
In short: as §1

S. aureus ATCC 29247 = assay: MIC, clinical isolate strain 1; assay type: cell-based; conditions: Staphylococcus aureus, ATCC29247, read-out: MIC strain 1
In short: as §1

S. aureus ATCC 43300 = assay: MIC, clinical isolate strain 5; assay type: cell-based; conditions: Staphylococcus aureus, ATCC43300, read-out: MIC strain 5
In short: as §1

USA300 #417 = assay: MIC, clinical isolate strain 6; assay type: cell-based; conditions: Staphylococcus aureus, USA300, read-out: MIC strain 6
In short: as §1

USA300 #757 = assay: MIC, clinical isolate strain 7; assay type: cell-based; conditions: Staphylococcus aureus, USA300, read-out: MIC strain 7
In short: as §1

USA300 #1799 = assay: MIC, clinical isolate strain 8; assay type: cell-based; conditions: Staphylococcus aureus, USA300, read-out: MIC strain 8
In short: as §1

USA300 #2690 = assay: MIC, clinical isolate strain 9; assay type: cell-based; conditions: Staphylococcus aureus, USA300, read-out: MIC strain 9
In short: as §1

G. mellonella larvae = assay: Toxicity in G. mellonella larvae; assay type: in vivo, Galleria mellonella; conditions: 50 and 100 mg/kg in 50% PEG in saline, injected, 48 h
In short: (§2)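 G. mellonella model: groups of 10 last-instar larvae weighing 200–300 mg, held at 37 °C. Test compound is dissolved in 50% PEG in saline (0 [vehicle], 50, 100 mg/kg) and injected into the last left proleg with a Hamilton syringe. Mortality is scored every 12 h for 48 h. Survival is analysed by log rank and χ² test (1 degree of freedom), with three independent experiments.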

[3] = tested on: G. mellonella larvae infected with MRSA ATCC 43300; assay: Antimicrobial efficacy in G. mellonella model of infection; assay type: in vivo, Galleria mellonella; conditions: 2.5 × 10^6 CFU/larva MRSA ATCC 43300
In short: as §2

S. aureus FtsZ [4] = biological target: T1, S. aureus FtsZ (Staphylococcus aureus, UniProt P0A031); assay: STD NMR study; assay type: binding
T1 sequence (P0A031 1-390): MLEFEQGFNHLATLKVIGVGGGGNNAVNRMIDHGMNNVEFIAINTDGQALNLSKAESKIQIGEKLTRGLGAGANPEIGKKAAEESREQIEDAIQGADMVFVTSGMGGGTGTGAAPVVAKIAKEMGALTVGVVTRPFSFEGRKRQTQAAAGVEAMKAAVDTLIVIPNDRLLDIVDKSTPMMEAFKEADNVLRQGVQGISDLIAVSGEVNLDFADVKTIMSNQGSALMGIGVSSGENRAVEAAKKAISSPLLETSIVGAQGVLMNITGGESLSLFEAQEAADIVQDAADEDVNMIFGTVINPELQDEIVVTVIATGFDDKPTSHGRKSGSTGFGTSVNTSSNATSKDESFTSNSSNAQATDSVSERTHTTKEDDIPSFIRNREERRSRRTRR
In short: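 Saturation transfer difference NMR with purified S. aureus FtsZ at 600 MHz and 298 K. For group epitope mapping, each proton's STD signal is integrated relative to the strongest STD signal, set to 100%.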

S. aureus FtsZ [5] = biological target: T1, S. aureus FtsZ; assay: Light scattering assay of FtsZ polymerization; assay type: biochemical; conditions: 30 μM compound, vs 1% DMSO vehicle
S. aureus FtsZ [6] = biological target: T1, S. aureus FtsZ; assay: GTPase hydrolysis activity assay; assay type: biochemical; conditions: read-out: inhibition of GTPase hydrolysis activity
B. subtilis 168 [7] = assay: MIC, B. subtilis 168; assay type: cell-based; conditions: Bacillus subtilis, 168, read-out: MIC B. subtilis 168
B. subtilis 168 [8] = assay: Bacterial morphology of B. subtilis 168; assay type: cell-based, Bacillus subtilis; conditions: sublethal concentration; DMSO-treated cells < 5 μm
[9] = tested on: green fluorescent protein-tagged FtsZ in B. subtilis 168; assay: Z-ring visualization of B. subtilis 168; assay type: cell-based, Bacillus subtilis
In short: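 B. subtilis 168 expressing functional GFP-tagged FtsZ is treated with compound or DMSO. Z-ring formation is imaged by fluorescence microscopy alongside matching phase-contrast images.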

[10] = Solubility in aqueous medium; assay type: physicochemical; conditions: precipitation in aqueous medium at >80 μM

| SMILES | MIC S. aureus [1] [µg/mL] | MIC S. aureus, number in parentheses calculated in μM [1] [µM] | MIC [2] [µg/mL] | MIC (S. aureus ATCC 29247) [µg/mL] | MIC (S. aureus ATCC 43300) [µg/mL] | MIC (USA300 #417) [µg/mL] | MIC (USA300 #757) [µg/mL] | MIC (USA300 #1799) [µg/mL] | MIC (USA300 #2690) [µg/mL] | toxicity to G. mellonella larvae (survival) (G. mellonella larvae) | survival time of infected larvae ([3]; 50 mg/kg) [h] | survival rate of infected larvae ([3]; 100 mg/kg, 48 h) [%] | binding to FtsZ protein by STD NMR (S. aureus FtsZ [4]) | inhibition of FtsZ polymerization (S. aureus FtsZ [5]) | inhibition at 50 µM (S. aureus FtsZ [6]) [%] | inhibition at 75 µM (S. aureus FtsZ [6]) [%] | MIC (B. subtilis 168 [7]) [µM] | average cell length (B. subtilis 168 [8]) [μm] | Z-ring localization [9] | compound solubility [10] |
| --- | --- | --- | --- | --- | --- | --- | --- | --- | --- | --- | --- | --- | --- | --- | --- | --- | --- | --- | --- | --- |
| CCC(CC)c1cc(CCN2CCCN(Cc3ccc(C(F)(F)F)cc3)CC2)nc(-c2ccncc2)n1 [14av_amine16, 1-(2-(6-(Pentan-3-yl)-2-(pyridin-4-yl)pyrimidin-4-yl)ethyl)-4-(4-(trifluoromethyl)benzyl)-1,4-diazepane] | 4 (≈ 7.82 µM) | 8 (≈ 4.09 µg/mL) | > 64 | 4 (≈ 7.82 µM) | 6 (≈ 11.7 µM) | 6 (≈ 11.7 µM) | 6 (≈ 11.7 µM) | 6 (≈ 11.7 µM) | 6 (≈ 11.7 µM) | did not kill the G. mellonella larvae | 36 | 20 | binds to FtsZ protein | complete inhibition | ~20 | ~25 | 12 (≈ 6.14 µg/mL) | > 20 | obvious mislocalization of the Z-ring | poor compound solubility |
| COc1cccc(OC)c1C(=O)N[C@@H]1C(=O)N2[C@@H]1SC(C)(C)[C@@H]2C(=O)O [methicillin, reference compound] | – | – | – | – | > 64 | > 64 | 64 (≈ 168 µM) | 64 (≈ 168 µM) | – | – | – | – | – | – | – | – | – | – | – | – |
